What was measured:
[1] = tested on: Plasma; experiment: Free plasma concentration in mouse at 10 mg/kg, po after 1 hr; type: ADME, organism-based; set-up: dose 10 mg/kg, route oral; settings: in vivo
[2] = Unbound brain-to-plasma concentration ratio in mouse at 10 mg/kg, po after 4 hrs; type: ADME, organism-based; set-up: dose 10 mg/kg, route oral; settings: brain and plasma (unbound), read-out: K(p,uu,brain)
[3] = Unbound brain-to-plasma concentration ratio in mouse at 10 mg/kg, po after 1 hr; type: ADME, organism-based; set-up: dose 10 mg/kg, route oral; settings: brain and plasma (unbound), read-out: K(p,uu,brain)
[4] = tested on: Plasma; experiment: Free plasma concentration in mouse at 10 mg/kg, po after 4 hrs; type: ADME, organism-based; set-up: dose 10 mg/kg, route oral; settings: in vivo
[5] = tested on: Brain; experiment: Free drug level in mouse brain at 10 mg/kg, po after 1 hr; type: ADME, organism-based; set-up: dose 10 mg/kg, route oral; settings: in vivo
[6] = Clearance in mouse at 3 mg/kg, iv and 10 mg/kg, po; type: ADME, organism-based; settings: in vivo
[7] = Oral bioavailability in mouse at 10 mg/kg; type: ADME, organism-based; settings: in vivo
[8] = Clearance in mouse liver microsomes at 1 uM after 20 mins by LC-MS/MS analysis in presence of NADPH; type: ADME, Microsome
[9] = tested on: Brain; experiment: Free drug level in mouse brain at 10 mg/kg, po after 4 hrs; type: ADME, organism-based; set-up: dose 10 mg/kg, route oral; settings: in vivo
[10] = Drug uptake in Hartley guinea pig CSF at 150 mg/kg, po formulated with 40/10/50 PEG/ethanol/H2O after 3 hrs; type: ADME, organism-based, Cavia porcellus, Cerebrospinal fluid; set-up: dose 150 mg/kg, route oral; settings: read-out: Drug uptake
Outline: (§1)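 Male Hartley guinea pigs, 6–8 per group, were dosed orally at 4–5 mL/kg and euthanized with intraperitoneal euthasol at set times. CSF (40–100 μL) was collected post-mortem by cisterna magna puncture into tubes containing 10% BSA, then snap-frozen for analysis. Drug concentration was determined in the CSF; plasma and brain were also sampled.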

[11] = Free plasma concentration in Hartley guinea pig at 50 mg/kg, po formulated with 40/10/50 PEG/ethanol/H2O after 3 hrs; type: ADME, organism-based, Cavia porcellus; set-up: dose 50 mg/kg, route oral; settings: in vivo
Outline: (§2)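 Male Hartley guinea pigs, 6−8 weeks, 250−350 g, 6−8 per group, given a single oral dose or vehicle at 4−5 mL/kg. Euthanized with euthasol 250 mg/kg ip at set times. Whole blood was taken post-mortem by cardiac puncture into EDTA and centrifuged at 4 °C. Plasma was stored at −20 °C for drug analysis.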

[12] = Free plasma concentration in Hartley guinea pig at 150 mg/kg, po formulated with 40/10/50 PEG/ethanol/H2O after 3 hrs; type: ADME, organism-based, Cavia porcellus; set-up: dose 150 mg/kg, route oral; settings: in vivo
Outline: (§3)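 Male Sprague–Dawley rats or male Hartley guinea pigs (6−8 weeks, 250−350 g), 6−8 per group, given vehicle or compound orally at 4−5 mL/kg. At set times after dosing, rats were killed by CO₂ and guinea pigs by ip euthasol (250 mg/kg). Plasma came from cardiac-puncture blood in EDTA. CSF was taken by cisterna magna puncture into 10% BSA and snap frozen.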

[13] = Drug uptake in Hartley guinea pig CSF at 50 mg/kg, po formulated with 40/10/50 PEG/ethanol/H2O after 3 hrs; type: ADME, organism-based, Cavia porcellus, Cerebrospinal fluid; set-up: dose 50 mg/kg, route oral; settings: read-out: Drug uptake; outline: as §1
[14] = Clearance in rat liver microsomes at 1 uM after 20 mins by LC-MS/MS analysis in presence of NADPH; type: ADME, Microsome
[15] = Clearance in cynomolgus monkey liver microsomes at 1 uM after 20 mins by LC-MS/MS analysis in presence of NADPH; type: ADME, Macaca fascicularis, Microsome
[16] = Clearance in guinea pig liver microsomes at 1 uM after 20 mins by LC-MS/MS analysis in presence of NADPH; type: ADME, Cavia porcellus, Microsome; settings: read-out: CLH
[17] = Clearance in human liver microsomes at 1 uM after 20 mins by LC-MS/MS analysis in presence of NADPH; type: ADME, Microsome
[18] = Unbound brain-to-plasma concentration ratio in Hartley guinea pig at 75 mg/kg, po formulated with 0.5% HPMC/0.5% Tween 80 after 5 hrs; type: ADME, organism-based, Cavia porcellus; set-up: dose 75 mg/kg, route oral; settings: read-out: K(p,uu,brain)
[19] = Free plasma concentration in Hartley guinea pig at 150 mg/kg, po formulated with 0.5% HPMC/0.5% Tween 80 after 5 hrs; type: ADME, organism-based, Cavia porcellus; set-up: dose 150 mg/kg, route oral; settings: in vivo; outline: as §3
[20] = Drug uptake in Hartley guinea pig CSF at 75 mg/kg, po formulated with 0.5% HPMC/0.5% Tween 80 after 5 hrs; type: ADME, organism-based, Cavia porcellus, Cerebrospinal fluid; set-up: dose 75 mg/kg, route oral; settings: read-out: Drug uptake; outline: as §3
[21] = Free plasma concentration in Hartley guinea pig at 75 mg/kg, po formulated with 0.5% HPMC/0.5% Tween 80 after 5 hrs; type: ADME, organism-based, Cavia porcellus; set-up: dose 75 mg/kg, route oral; settings: in vivo; outline: as §2
[22] = Free drug level in Hartley guinea pig brain at 75 mg/kg, po formulated with 0.5% HPMC/0.5% Tween 80 after 5 hrs; type: ADME, organism-based, Cavia porcellus; set-up: dose 75 mg/kg, route oral; settings: in vivo; outline: as §3
[23] = Drug uptake in Hartley guinea pig CSF at 150 mg/kg, po formulated with 0.5% HPMC/0.5% Tween 80 after 5 hrs; type: ADME, organism-based, Cavia porcellus, Cerebrospinal fluid; set-up: dose 150 mg/kg, route oral; settings: read-out: Drug uptake; outline: as §1

Compound | Cp(f) [1] | Kp uu at 4 h [2] | Kp uu at 1 h [3] | Cp(f) [4] | Drug uptake(free) [5] | clearance [6] | bioavailability [7] | CLhep predicted at 1 µM [8] | Drug uptake(free) [9] | CLhep predicted at 1 µM [14] | CLhep predicted at 1 µM [15] | CLint scaled at 1 µM [16] | CLhep predicted at 1 µM [17] | further results
CN1C(=O)C2(CC(C)(C)Sc3ccc(-c4cc(F)cc(Cl)c4)cc32)N=C1N (racemic) | 2.2 nM | 0.46 | 0.29 | 3.6 nM | 0.7 nM | 69 mL/min/kg | 52% | 47 mL/min/kg | 1.6 nM |  |  |  |  | 
CC1(C)Cc2ccc(-c3cncnc3)cc2C2(COC(N)=N2)C1 (racemic) | 120 nM | 1.1 | 1 | 12 nM | 120 nM | 126 mL/min/kg | 34% | 16 mL/min/kg | 13 nM |  |  |  |  | 
CC1(C)Cc2ccc(-c3cncnc3)cc2[C@@]2(COC(N)=N2)C1 |  |  |  |  |  |  |  | 23 mL/min/kg |  | 28 mL/min/kg | 29 mL/min/kg | 12 mL/min/kg | 3 mL/min/kg | concentration at 3 h [10]: 5610 nM; Cp(f) [11]: 3019 nM; Cp(f) [12]: 6673 nM; concentration at 3 h [13]: 888 nM
CN1C(=O)[C@]2(CC(C)(C)Cc3ccc(-c4cccnc4F)cc32)N=C1N |  |  |  |  |  |  |  | 24 mL/min/kg |  | 60 mL/min/kg | 12 mL/min/kg | 26 mL/min/kg | 3 mL/min/kg | Kp uu at 5 h [18]: 0.037; Cp(f) [19]: 562 nM; concentration at 5 h [20]: 20 nM; Cp(f) [21]: 304 nM; Drug uptake(free) [22]: 11 nM; concentration at 5 h [23]: 247 nM
CN1C(=O)C2(CC(C)(C)Oc3ccc(-c4cc(F)cc(Cl)c4)cc32)N=C1N (racemic) | 42 nM | 0.22 | 0.09 | 32 nM | 3.8 nM | 12 mL/min/kg | 79% | 15 mL/min/kg | 7 nM |  |  |  |  | 
CN1C(=O)C2(CC(C)(C)Cc3ccc(-c4cccnc4F)cc32)N=C1N (racemic) | 47 nM | 0.18 | 0.08 | 29 nM | 3.7 nM | 67 mL/min/kg | 62% | 59 mL/min/kg | 5.1 nM |  |  |  |  | 

From ChEMBL document CHEMBL2346596, “Spirocyclic β-site amyloid precursor protein cleaving enzyme 1 (BACE1) inhibitors: from hit to lowering of cerebrospinal fluid (CSF) amyloid β in a higher species” (J Med Chem, 2013)
